1 molecule from ChEMBL document CHEMBL1649302, “New small-molecule inhibitor class targeting human immunodeficiency virus type 1 virion maturation” (Antimicrob Agents Chemother, 2009) can be followed below.

One may read the CC50 as the concentration that lowers cell viability or growth by half. Low values mean harm at low concentration, high ones better tolerance by the cells. The term EC50 denotes the concentration that produces a half-maximal response.

The nature of data set [1]: Therapeutic index, ratio of CC50 for human MT2 cells to EC50 for HIV1 NL4-3 infected in human MT2 cells. The format is cell-based. Particulars: read-out: TI. In short, it runs like this: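 TI was the mean CC50 (XTT, uninfected MT-2) divided by the mean EC50, determined for each cell line in each experiment.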
A short description of data set [2]: Cytotoxicity against human PM1 cells after 5 days by XTT assay. Format: cell-based. In short, it runs like this:
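CC50 in uninfected PM1 cells was measured by the XTT dye-reduction method: XTT/PMS for 4 h, absorbance at 450 nm, 50% of compound-free formazan.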

In data set [3] the test system is Human immunodeficiency virus 1. The experiment in a line: Antiviral activity against HIV1 92HT599 infected in human MT2 cells assessed as inhibition of viral p24 antigen production after 5 days. The format is functional, organism-based. To be noted: Human immunodeficiency virus 1, 92HT599, MT2, 120 h. In short, it runs like this:
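PM1 cells (NL4-3, Ba-L) or MT-2 cells (92HT594, 92HT599) were infected at MOI 0.16 for 2 h and washed. They were plated at 1 × 10⁴ cells/well (2 × 10⁵/ml) onto half-log compound dilutions. Supernatant p24 was quantified by ELISA at day 5. EC50 was the concentration giving a 50% decrease versus infected, compound-free cells.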

Data set [4] deals with Human immunodeficiency virus 1. The experiment in a line: Antiviral activity HIV1 WEJO infected in human PBMC after 7 days by scintillation counting. The format is functional, organism-based. To be noted: Human immunodeficiency virus 1, WEJO, 168 h. An outline of the steps: (§1)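 Fresh PBMCs from HIV/HBV-seronegative donors were PHA-stimulated (4 μg/ml, 48–72 h) and kept with IL-2 (20 U/ml), with at least two donors pooled. Cells were seeded at 5 × 10⁴/well and infected (final MOI ≅0.1) with nine compound concentrations in triplicate wells. After 7 days, reverse transcriptase activity was measured in cell-free supernatant.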

The test system of data set [5] is Human immunodeficiency virus 1. The data set is described as follows: Antiviral activity HIV1 91US005 infected in human PBMC after 7 days by scintillation counting. To be noted: Human immunodeficiency virus 1, 91US005, 168 h. Format: functional, organism-based. In short, it runs like this: as §1
In data set [6] the test system is Human immunodeficiency virus 1. The experiment in a line: Antiviral activity HIV1 92BR004 infected in human PBMC after 7 days by scintillation counting. Format: functional, organism-based. To be noted: Human immunodeficiency virus 1, 92BR004, 168 h. In short, it runs like this:
(§2)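 PBMCs came from buffy coats pooled from 3–4 seronegative donors, were PHA-stimulated (1.5 μg/ml, 3 days) and frozen. Thawed cells were infected 1 h at 37°C with virus input set by TCID50, then pelleted and resuspended in IL-2 (10 ng/ml). They were plated at 4 × 10⁵ cells/ml onto compounds for 7 days at 37°C. Supernatant RT activity was measured by Quan-T-RT scintillation assay.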

Data set [7] has as its system Human immunodeficiency virus 1. The experiment in a line: Antiviral activity HIV1 92BR026 infected in human PBMC after 7 days by scintillation counting. The format is functional, organism-based. To be noted: Human immunodeficiency virus 1, 92BR026, 168 h.
Data set [8] deals with Human immunodeficiency virus 1. The experiment in a line: Antiviral activity HIV1 92HT596 infected in human PBMC after 7 days by scintillation counting. The format is functional, organism-based. To be noted: Human immunodeficiency virus 1, 92HT596, 168 h. In short, it runs like this:
as §2

Data set [9] concerns Human immunodeficiency virus 1. The data set is described as follows: Antiviral activity HIV1 CMU06 infected in human PBMC after 7 days by scintillation counting. The format is functional, organism-based. Particulars: Human immunodeficiency virus 1, CMU06, 168 h. In short, it runs like this:
as §2

Data set [10] can be described thus: Therapeutic index, ratio of CC50 for human PBMC to EC50 for HIV1 92HT599 infected in human PBMC. To be noted: read-out: TI. An outline of the steps: (§3)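 Frozen PHA-stimulated (1.5 μg/ml, 3 days) buffy-coat PBMCs pooled from three or four seronegative donors. Infected with a TCID50-based virus input per 10⁶ cells for 1 h at 37°C, then pelleted and resuspended in 10 ng/ml IL-2. Plated at 4 × 10⁵ cells/ml on compound dilutions for 7 days at 37°C. Supernatant RT measured by Quan-T-RT. TI is mean CC50 divided by mean EC50.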

A short description of data set [11]: Therapeutic index, ratio of CC50 for human PBMC to EC50 for HIV1 93BR023 infected in human PBMC. To be noted: read-out: TI. An outline of the steps:
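PHA-stimulated (4 μg/ml, 48 to 72 h) PBMCs pooled from at least two seronegative donors, kept with 20 U/ml IL-2, plated at 5 × 10⁴ cells/well. Infected with clinical isolate (final MOI ≅0.1) alongside nine compound concentrations in triplicate wells, 7 days. Supernatant reverse transcriptase activity measured. TI is mean PBMC CC50 divided by mean EC50.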

Data set [12] is described as follows: Therapeutic index, ratio of CC50 for human PBMC to EC50 for HIV1 93BR029 infected in human PBMC. To be noted: read-out: TI. In short, it runs like this: as §3
Data set [13] is described as follows: Therapeutic index, ratio of CC50 for human PBMC to EC50 for HIV1 98IN022 infected in human PBMC. Particulars: read-out: TI. An outline of the steps:
as §3

Each structure is given as a SMILES string.

Turning to `CC(C)(C)c1ccc(C(Cn2cccc(C(F)(F)F)c2=O)NC2Cc3ccccc3C2)cc1` (stereo not drawn), the selectivity ratio in [1] was 53; in data set [10] it was 12; in data set [11] it was less than 1; in data set [12], 30; in data set [13], 13. In [2], this molecule registered a cytotoxic concentration (CC50) at 120 h of 19 µM. Moreover, the concentration for a half-maximal effect (EC50) was 0.21 µM in [3]; 1.5 µM in [4]; more than 17 µM in data set [5]; 0.33 µM in data set [6]; more than 17 µM in [7]; 0.32 µM in data set [8]. This molecule also came in with a half-maximal effective concentration (EC50) in data set [9] of 1.2 µM.
